Test results published in the RNAGym collection of RNA variant scans (doi:10.1126/science.aae0568).
This sample holds only a part of the variants without activity.

B1: tRNA (parent)
chain: GUUCCGUUGGCGUAAUGGUAACGCGUCUCCCUCCUAAGGAGAAGACUGCGGGUUCGAGUCCCGUACGGAACG

Variants of: B1
Experiment: yeast fitness relative to wild type (ratio to wild type); higher = fitter; tRNA-Arg(CCU), competitive growth, 37 C, YPD
Outline: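 For this measurement, the tRNA-Arg(CCU) gene was varied by chemical synthesis at a 3% per-site mutation rate across 69 sites, and each variant was placed at the native genomic locus in Saccharomyces cerevisiae. The pooled strains went through a 24-hour competition in YPD at 37°C in six parallel replicates, with amplicons from start and end populations read by 100-nucleotide paired-end sequencing. Darwinian fitness relative to wild type followed from the change in each genotype's frequency. Genotypes needed ≥ 100 starting reads, and estimates < 0.5 were set to 0.5.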

Variant	yeast fitness
C30G C49A U53C	0.563
C30G C49A U53C G63A C66G	≤ 0.5
C30G C49A U54G	≤ 0.5
C30G C49G	0.635
C30G C55G U59A U64G	≤ 0.5
C30G C55U	0.622
C30G C60A	0.739
C30G C60G	0.521
C30G C60U	0.552
C30G C61U A69U	≤ 0.5
C30G C61U A70G	0.603
C30G C61U G68A	0.541
C30G C62A	0.61
C30G C62G	0.551
C30G G38A	0.572
C30G G39C	0.579
C30G G39C C55A	≤ 0.5
C30G G39C U59C G63C	0.558
C30G G41C A57U	≤ 0.5
C30G G44A G48A G58A	≤ 0.5
C30G G44A G63A	≤ 0.5
C30G G48A	0.633
C30G G48A U53C A70U	≤ 0.5
C30G G48C	0.624

Variant	yeast fitness
C30G G51C A65G	≤ 0.5
C30G G51C G56U	0.628
C30G G56C C62U	≤ 0.5
C30G G58A A69U	0.535
C30G G58C	0.637
C30G G58C G63C	≤ 0.5
C30G G67A	0.619
C30G G67U	0.589
C30G G68A	0.698
C30G G68C	0.691
C30G G68U	0.64
C30G U32A A40G C61G	≤ 0.5
C30G U32A A40U A42C A65C	≤ 0.5
C30G U32A C66U	≤ 0.5
C30G U32G C46G C66U	≤ 0.5
C30G U35A A65C	≤ 0.5
C30G U35A C61U C66G A69U	0.633
C30G U35A C62U	≤ 0.5
C30G U35C C62U	0.551
C30G U47A G68A	≤ 0.5
C30G U47C	0.701
C30G U47G A65G	≤ 0.5
C30G U59G C66A	≤ 0.5
C30G U64A	0.784

Variant	yeast fitness
C30G U64A A70C	≤ 0.5
C30U	1.01
C30U A36C A37G U47C	≤ 0.5
C30U A36C A65C	0.615
C30U A36U A70C	≤ 0.5
C30U A37C C49U C66U	≤ 0.5
C30U A37G A42G C60G	0.516
C30U A37U	0.65
C30U A40C C49G	≤ 0.5
C30U A40G C49U	0.632
C30U A42C G48C A65C	≤ 0.5
C30U A42C G48C U64C	≤ 0.5
C30U A42G A43U U54A	≤ 0.5
C30U A42U A43C A70C	≤ 0.5
C30U A43C	1.04
C30U A43C G67U	0.571
C30U A43C U47G U54G	0.85
C30U A43U	1.03
C30U A43U G51C	≤ 0.5
C30U A43U U54A	0.541
C30U A43U U64C	0.707
C30U A45C G48A G58A G67U	≤ 0.5
C30U A45C G52C	0.568
C30U A45C G58A G67U	≤ 0.5

Variant	yeast fitness
C30U A45G A65G	0.538
C30U A45G G48C G58C U59A	0.548
C30U A45U	0.955
C30U A45U A57C	0.566
C30U A45U C49G	0.713
C30U A57C G63C	≤ 0.5
C30U A57G C66U	0.53
C30U A57U	0.863
C30U A65U C66G	≤ 0.5
C30U A70C	0.869
C30U A70G	0.941
C30U A70U	0.962
C30U C31A	0.754
C30U C31A A40U G56A	≤ 0.5
C30U C31G	0.79
C30U C31G A36C	≤ 0.5
C30U C31G A37U G48C	≤ 0.5
C30U C31G A57U	≤ 0.5
C30U C31G A65C	0.821
C30U C31G C33U A37C A65C	≤ 0.5
C30U C31G G39C C55A C62U A70U	≤ 0.5
C30U C31U A37G A43G	≤ 0.5
C30U C31U A40C A65C	≤ 0.5
C30U C31U A57G	0.75

Variant	yeast fitness
C30U C31U A70C	0.784
C30U C31U C49A	≤ 0.5
C30U C33A G39A	≤ 0.5
C30U C33G	0.691
C30U C33G A65C	0.577
C30U C33U	0.669
C30U C34A A36G C60U A70U	≤ 0.5
C30U C34G	0.715
C30U C34G A40C C49G G68C	≤ 0.5
C30U C34G G38C A65C	0.537
C30U C34G G39A C49G C61U	≤ 0.5
C30U C34G U53C A69C	≤ 0.5
C30U C34U A37U U59C A65U	≤ 0.5
C30U C46A C66U	0.83
C30U C46G C49U A69C	≤ 0.5
C30U C46G G52A	0.6
C30U C46U A57U	0.515
C30U C46U A65C	0.658
C30U C46U A70G	0.601
C30U C46U G50A A69G	0.605
C30U C49A	0.547
C30U C49G	0.718
C30U C49G C61U	0.547
C30U C49U G52A	0.584

Variant	yeast fitness
C30U C55A C62U	≤ 0.5
C30U C60A	0.593
C30U C60G	0.661
C30U C60G C61A A69G	≤ 0.5
C30U C60U	0.734
C30U C61G	0.671
C30U C61G A65C	≤ 0.5
C30U C61U	0.826
C30U C61U G63A A65G	≤ 0.5
C30U C66G A70G	≤ 0.5
C30U C66U	0.777
C30U C66U A69U	0.602
C30U G38A G68C	0.574
C30U G38C A57G	≤ 0.5
C30U G38C A65G	0.53
C30U G38C C55G C61U	≤ 0.5
C30U G38C U64C A65G	≤ 0.5
C30U G39A A40G G67A	≤ 0.5
C30U G39A C60G	0.57
C30U G39A C62U G68C	0.571
C30U G39C	0.682
C30U G39C C60U	≤ 0.5
C30U G41A A69C	≤ 0.5
C30U G44A A65C	0.553

Variant	yeast fitness
C30U G44A C46A	0.637
C30U G44A G48C A70G	≤ 0.5
C30U G44A G56A	≤ 0.5
C30U G44C	0.662
C30U G48A	0.861
C30U G48A G67A	≤ 0.5
C30U G48C A65G	0.606
C30U G48C G68C	0.636
C30U G50A C61G	≤ 0.5
C30U G50C	0.69
C30U G50C C61G	≤ 0.5
C30U G51A C55A	0.686
C30U G51A C66U A70C	≤ 0.5
C30U G51C C61A	0.635
C30U G51C G58C	≤ 0.5
C30U G52A	0.785
C30U G52C C66G	0.707
C30U G56A A69C	0.566
C30U G58A	0.919
C30U G58A C61G G68C A70U	≤ 0.5
C30U G58C	0.822
C30U G63C A69U	0.527
C30U G68C	0.813
